Screens as filed in PubChem.
Yeast superoxide = reduction of superoxide in aged yeast, primary screen, HTS. S. cerevisiae aged cells, superoxide DHE fluorescence; stronger effect = lower value. superoxide response (% of plate mean), % at 10 µM. 330,000 compounds, 0.18% hits;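 active means superoxide response under a set limit, about three screen SD below normal, cut at about 65% in these data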;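 further: yeast aged for seven days with compound at 30 °C before DHE staining; 100% = average MFI of all compound-treated wells on the plate with controls excluded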
SUMO Mot1 rescue = yeast Mot1-301 growth rescue at high temperature, primary screen, SUMOylation pathway inhibitor project, S. cerevisiae, ATP luminescence, 38.5C; S. cerevisiae Mot1-301 growth rescue; percent above DMSO median, 100 means doubled; 320,000 compounds, 1% hits; AID 2716, 2010; growth rescue, % at 18.8 µM;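 active means every valid replicate shows activation above 250% relative to neutral control wells; inactive means the rest, any valid replicate at or below 250%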;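 further: OY570 slx delta 5 strain wells were the positive control but not used for scaling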
rRNA inh HTS = reduced GFP signal of wild-type E. coli, primary screen, bacterial rRNA inhibitor project, GFP/RFP fluorescence, OD600, single point; E. coli WT GFP vs humanized-ribosome RFP mutants, 24 h; stronger effect = lower value; DMSO median 0, no signal -100; 350,000 compounds, 1.6% hits; GFP signal change (wild-type ribosome), % (concentration not given with the values);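 active means significant combined selectivity score with lowered wild-type GFP, culture density cut under 30%, mutant RFP and density less affected; inactive means any of these conditions unmet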
PglD inh = C. jejuni PglD acetyltransferase inhibitors, primary screen, biochemical, DTNB colorimetric, single point; UDP-N-acetylbacillosamine N-acetyltransferase PglD (Campylobacter jejuni); purified PglD enzyme, DTNB colorimetric CoA detection; inhibition, % at 12.5 µM; 360,000 compounds, 0.098% hits; AID 602405, 2012; in the data active means inhibition above about 16%, passing the limit was not always enough
Cneo AK release = Cryptococcus neoformans cell lysis inducers, primary screen, AK release luminescence, single concentration | C. neoformans lysis, adenylate kinase release luminescence, 4 h; normalised: neutral wells 0, clomiphene wells 100 | lysis activity, % at 15 µM | 360,000 compounds, 0.2% hits | AID 651654, 2012;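 active means mean lysis activity across replicates of at least 80%, whatever share of replicates individually reach that level; inactive means mean lysis activity below 80%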
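Material: C. neoformans cells | Amount: Yeast cell density of 5 × 10^6 cells/mL | Medium: Fresh YPD growth medium | Dosing: Single dose | Times: Static 4 h at 37 °C with compound, 1 h detection | Detection: AK luminescence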
The depositor's hits bear a star; i = inactive; · = no result shown. The list is not random: actives were taken first. Their share in the collection is about 2.2%.

SMILES	Yeast superoxide	SUMO Mot1 rescue	rRNA inh HTS	PglD inh	Cneo AK release
Cc1cc(C)nc(OC(C(=O)O)C(OCCC(C)C)(c2ccccc2)c2ccccc2)n1 (stereo not given)	88	-25	20	2	0
COc1ccc2c(C(=O)CN3CCC(C)CC3)c[nH]c2c1	106	-12	·	-14	3
O=C(Cn1cc(C(=O)c2ccco2)c2ccccc21)Nc1ccccc1F	90	-10	-22*	·	·
COc1cc(C(=O)N/N=C(\Cc2ncc[nH]2)c2ccccc2)cc(OC)c1OC	107	·	-32*	·	·
COc1ccc(-c2noc(CCC(=O)N3CCN(c4cccc(OC)c4)CC3)n2)cc1	90	·	-32*	-1	-1
CC(=O)Nc1cccc(-n2nnc(SCC(=O)c3ccccc3)n2)c1	94	4	-36*	·	·
O=C(O)c1ccc(CSc2nc3ccc(NC(=O)c4ccccc4C(=O)O)cc3s2)cc1	99	-5	-8	-6	0
O=[N+]([O-])c1ccc(Cl)c2cccnc12	110	1	13	·	·
O=C(N/N=C/c1ccccc1[N+](=O)[O-])C(=O)N1CCCC1	83	355*	9	·	·
COc1cccc(-c2csc(NC(=O)Nc3ccccc3)n2)c1	97	18	-28*	-2	5
Cc1cccc(Nc2nnc(SC/C(O)=C(\C#N)c3nc4ccccc4[nH]3)s2)c1C	103	6	·	-3	-3
Cc1cccc(CSCc2ccc(C(=O)NCC3CCCO3)o2)c1 (stereo not given)	101	315*	-9	0	0
O=C(C[C@H]1C[C@@H]2c3cc(NS(=O)(=O)c4ccc(F)cc4)ccc3O[C@@H]2[C@@H](CO)O1)NC1CCCCC1	·	·	-2	-4	-6
CCc1nnc(NC(=O)CSc2nnc(-c3ccccc3O)o2)s1	92	-28	-26*	3	-4
COc1cc(CN2CC(=O)N(c3ccccc3Cl)C2=S)cc(OC)c1OC	108	-9	-18*	1	0
C[C@H](CO)N1C[C@H](C)[C@@H](CN(C)C(=O)Nc2ccc3c(c2)OCO3)Oc2ccc(NS(=O)(=O)c3cccs3)cc2C1=O	·	·	-1	-1	100*
Cc1onc(-c2ccccc2)c1C(=O)Nc1ccc(Cl)cn1	108	232	-15	3	19
C[C@@H]1CN([C@H](C)CO)C(=O)c2cc(-c3ccccc3)cnc2O[C@@H]1CN(C)C(=O)c1ccccc1F	·	·	0	-1	1
Cc1cc(NC(=O)COC(=O)c2cc([N+](=O)[O-])ccc2N2CCOCC2)ccc1Br	96	121	-18*	-4	-8
CNC[C@H]1OCCCC[C@H](C)Oc2ccc(NC(=O)c3ccccc3)cc2C(=O)N([C@H](C)CO)C[C@@H]1C	·	·	3	0	6
Cc1ccc(S(=O)(=O)Nc2ccc(NC(=O)c3c(F)c(F)c(F)c(F)c3F)cc2)cc1	103	-5	-26*	·	·
CCNC(=O)C[C@@H]1CC[C@@H]2[C@@H](COc3ccc(NC(=O)Nc4cccc(C)c4)cc3C(=O)N2C)O1	·	·	3	3	7
Cc1ccc(NC(=O)c2c(-c3ccccc3Cl)noc2C)nc1	107	8	22	·	·
C[C@H](CO)N1C[C@H](C)[C@@H](CN(C)Cc2ccncc2)Oc2c(NC(=O)NC3CCCCC3)cccc2C1=O	·	·	-4	·	·
C[C@@H]1CN([C@@H](C)CO)C(=O)c2cc(NC(=O)CCC(F)(F)F)ccc2O[C@@H](C)CCCCO[C@H]1CN(C)S(=O)(=O)c1cccs1	·	·	-2	2	-2
SMILES	Yeast superoxide	SUMO Mot1 rescue	rRNA inh HTS	PglD inh	Cneo AK release
C[C@@H]1CN([C@@H](C)CO)C(=O)c2cccc(NC(=O)C3CCOCC3)c2O[C@@H]1CN(C)S(=O)(=O)c1cccs1	·	·	-1	1	2
COc1ccc2c(c1)OC[C@H]1[C@H]2N2C(=O)c3ccc(C)cc3NC(=O)[C@@]2(C)[C@H]1c1ccccc1	108	356*	·	0	5
CCOC(=O)c1sc2nc(C)nc(N3CCCCC3C)c2c1C (stereo not given)	95	-14	-26*	·	·
C[C@H]1CN([C@@H](C)CO)S(=O)(=O)c2ccc(C#CC3CC3)cc2O[C@H]1CN(C)Cc1ccncc1	·	·	-9	5	-1
N#C/C(=C\Nc1ccc(Cl)cn1)S(=O)(=O)c1ccccc1	90	-15	-35*	·	·
CCN1C(=O)C(CC(=O)Nc2ccc(OC)cc2)N(CCN2CCOCC2)C1=S (stereo not given)	108	17	13	1	6
O=C(N/N=C/c1ccco1)c1ccc2nc[nH]c2c1	100	-7	39	-2	-2
CC(C)NC(=O)Nc1ccc2c(c1)CC(=O)N([C@H](C)CO)C[C@@H](C)[C@H](CN(C)Cc1ccc3c(c1)OCO3)O2	·	·	-3	1	100*
CCN1[C@@H]2c3ccc(-c4ccncc4)c(=O)n3C[C@@H]2[C@@H](CO)[C@@H]1C(=O)NCCc1cn(C)cn1	·	·	2	4	1
COc1ccc(Cc2c(-c3ccc(OC)c(OC)c3)nc3ccc(C)cn23)c(C)c1	·	·	-32*	-2	4
CC(C)C(=O)Nc1ccc2c(c1)C(=O)N(C)[C@@H]1CC[C@@H](CC(=O)NCC3CC3)O[C@@H]1CO2	·	·	3	-1	0
O=S(=O)(O)c1cccc(N=Nc2c(O)ccc3ccccc23)c1	113	-15	-33*	-3	-9
CC(C)NC(=O)N[C@H]1CC[C@H](CCNC(=O)C2CC2)O[C@H]1CO	·	·	1	0	6
COc1ccc2c3c([nH]c2c1)[C@H](CO)N(C(=O)c1ccccc1)CC31CCN(C(=O)Nc2cccc(F)c2)CC1	·	·	-7	·	·
C[C@@H]1CN([C@@H](C)CO)C(=O)c2cc(NS(=O)(=O)c3ccc(F)cc3)ccc2O[C@@H](C)CCCCO[C@@H]1CN(C)C(=O)Nc1ccc(F)cc1	·	·	0	-5	3
COc1ccc2c3c([nH]c2c1)[C@@H](CO)N(C(=O)c1cccnc1)CC31CCN(C(=O)Nc2cccc(F)c2)CC1	·	·	-5	·	·
NC(=O)c1cc2c(s1)-c1cc(Cl)ccc1SC2	189	351*	6	·	·
CC1(c2ccc(OCC#N)cc2)C=C(c2ccc(OCC#N)cc2)n2nc(C(F)(F)F)nc2N1 (stereo not given)	93	-17	-27*	·	·
C[C@@H]1CN([C@H](C)CO)C(=O)c2cc(NS(=O)(=O)c3cn(C)cn3)ccc2O[C@@H]1CN(C)C(=O)Nc1ccc(F)cc1	·	·	-2	·	·
COc1ccc(OC)c(S(=O)(=O)N2CCC(C(=O)NCc3cccnc3)CC2)c1	105	-19	6	-12	-2
O=C(C[C@@H]1CC[C@H]2[C@@H](COC[C@H](O)CN2S(=O)(=O)c2ccccc2F)O1)NCc1ccccc1F	·	·	-1	-1	5
Cc1cccc(N=NC(=S)NNc2cccc(C)c2)c1	·	·	-20*	·	·
CC(C)C(OC(=O)CN1C(=O)COc2ccccc21)C(=O)NC1CCCCC1 (stereo not given)	87	13	-14	-1	2
O=C(Nc1cccc(F)c1)N[C@H]1CC[C@@H](CCNS(=O)(=O)c2cccc(Cl)c2)O[C@@H]1CO	·	·	-2	-1	106*
